The values that follow come from article PMC6655586 (Nature, 2019).

In one test the test system is HTS cells. The test is described as follows: Mitochondrial membrane potential. The test is classed as cell-based, mouse. To be noted: 1 μM, 10 minutes. In outline: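 HTS cells were exposed for 10 minutes to DMSO, test compound, FCCP, rotenone, antimycin A or oligomycin A, then mitochondrial membrane potential was quantified. Mean ± SD; n = 3 (FCCP, rotenone) or 4 (others).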

Another test deals with MEFs. In words: Western blot for ATF4 in MEFs. To be noted: 1 μM, 6 hours. It counts as cell-based, mouse.

As to `C=C(C)[C@H]1Cc2c(ccc3c2O[C@@H]2COc4cc(OC)c(OC)cc4[C@@H]2C3=O)O1` [rotenone], in the test with HTS cells, the “acute change of mitochondrial membrane potential” value (“acute change” for short) is on record as “acute reduction of membrane potential”. Besides, the ATF4 induction entry in the test with MEFs was “ATF4 induction”.

In the case of oligomycin A, the “acute change” value in the test on HTS cells was “acute increase in mitochondrial membrane potential”. The ATF4 induction entry with MEFs is “ATF4 induction”.

Consider `CCCCCC[C@H]1C(=O)O[C@H](C)[C@H](NC(=O)c2cccc(NC=O)c2O)C(=O)O[C@@H](C)[C@@H]1OC(=O)CC(C)C` [antimycin A], for which the “acute change” value with HTS cells was “acute reduction of membrane potential”. Further, in the test with MEFs, the ATF4 induction result is “ATF4 induction”.
